The values that follow come from ChEMBL document CHEMBL1122805, “Structure-activity relationships of sparsomycin and its analogues. Octylsparsomycin: the first analogue more active than sparsomycin” (1984).

In brackets after ≈: the same amount, converted by molar mass. Activity calls are given as the source filed them. No cut-off for these calls is given here.

The first test has as its system L1210. Kind of test: In vitro cytostatic activity and inhibition of leukemia L1210 cells. The dose causing 50% of inhibition of colony formation (ID50) relative to untreated control cells. The format is functional. The conditions noted are these: Mus musculus, read-out: ID50 (the source's name). The method in brief: (§1)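 Mouse leukemia L1210 cells taken from suspension culture; 100 cells plated per dish in soft agar medium (Dulbecco's with 20% horse serum, 2-mercaptoethanol, L-asparagine, DEAE-dextran, 0.3% agar) containing compound at several concentrations. Continuous exposure 8 days, 37 °C, 10% CO2, humidified. Colonies counted; ID50 from dose-effect curves versus untreated controls. Highest dose tested 100 μg/mL.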
For the molecule `CCCCCCCCSC[S+]([O-])C[C@H](CO)NC(=O)/C=C/c1c(C)nc(O)nc1O` (some centres undefined), the IC50 turned out to be 0.05 µg/mL (≈ 0.109 µM).

Take `Cc1nc(O)nc(O)c1/C=C/C(=O)N[C@@H](CO)CSC[S+](C)[O-]` (some centres undefined): the IC50 worked out at 66 µg/mL (≈ 183 µM).

With `CSC[S@@+]([O-])C[C@H](CO)NC(=O)/C=C/c1c(C)[nH]c(=O)[nH]c1=O`, the IC50 is 2.1 µg/mL (≈ 5.81 µM).

Turning to `CSCSC[C@H](CO)NC(=O)/C=C/c1c(C)nc(O)nc1O`, the IC50 was 4.4 µg/mL (≈ 12.7 µM).

`CSC[S@+]([O-])C[C@H](CO)NC(=O)/C=C/c1c(C)[nH]c(=O)[nH]c1=O`: the IC50 was found to be 0.15 µg/mL (≈ 0.415 µM).

For a further test, the system named is L1210. Kind of test: In vitro cytostatic activity and inhibition of leukemia L1210 cells. The dose causing 50% of inhibition of colony formation (ID50) relative to untreated control cells; NA-Not Active. The format is functional, cell-based. To be noted: Mus musculus. The method in brief:
as §1
Take `CSC[S@+]([O-])C[C@@H](CO)NC(=O)/C=C/c1c(C)nc(O)nc1O`: the ID50 result was “inactive”.

On to `CSCSC[C@@H](CO)NC(=O)/C=C/c1c(C)nc(O)nc1O`, for which the ID50 result was “inactive”.

For the molecule `CSC[S@@+]([O-])C[C@@H](CO)NC(=O)/C=C/c1c(C)[nH]c(=O)[nH]c1=O`, the ID50 entry was “inactive”.

On to `Cc1nc(O)nc(O)c1/C=C/C(=O)N[C@H](CO)CSC[S+](C)[O-]` (some centres undefined), for which the ID50 result was “inactive”.
